SKN-1 inh = inhibitors of C. elegans SKN-1; inhibition, % at 21.8 µM; C. elegans VP596 Pgst-4::GFP/RFP ratio, acrylamide-induced, 24 h; AID 624304; 360,000 compounds, 0.49% hits;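 active = interference check ratio from 0.5 to 1.5 plus GFP to RFP signal ratio inhibition reaching or exceeding a fixed threshold, cut at about 30% in these data, passing the limit was not always enough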
TbMetRS inhib = Trypanosoma brucei MetRS inhibition | purified T. brucei MetRS, ATP depletion, Kinase-Glo luminescence | 360,000 compounds, 0.4% hits | AID 624268 | inhibition, % at 11.9 µM;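 active = inhibition above a per-plate cutoff of the control wells' mean inhibition plus 3 SD, cut at about 5.5% in these data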;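 also: 0% = DMSO wells median and 100% = median of wells with control inhibitor compound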
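Measured by: Kinase-Glo luciferase luminescence reporting remaining unconsumed ATP. Material: purified T. brucei MetRS enzyme. Doses: 11.9 µM compound single dose, 0.9% DMSO. Medium: HEPES buffer containing pyrophosphatase, BSA, spermine, DTT. Times: 15 min preincubation, 2 h reaction, all 25 °C. Reagent: methionine, ATP and bulk E. coli tRNA.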
PREPL inhibitor = human PREPL enzyme inhibition. Q4J6C6. recombinant PREPL, fluorescence polarization activity-based probe. inhibition, % at 5.96 µM. 320,000 compounds, 0.68% hits. AID 2751;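 also: 0% = enzyme with DMSO and 100% = wells lacking enzyme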
Target sequence (Q4J6C6 whole entry, looked up): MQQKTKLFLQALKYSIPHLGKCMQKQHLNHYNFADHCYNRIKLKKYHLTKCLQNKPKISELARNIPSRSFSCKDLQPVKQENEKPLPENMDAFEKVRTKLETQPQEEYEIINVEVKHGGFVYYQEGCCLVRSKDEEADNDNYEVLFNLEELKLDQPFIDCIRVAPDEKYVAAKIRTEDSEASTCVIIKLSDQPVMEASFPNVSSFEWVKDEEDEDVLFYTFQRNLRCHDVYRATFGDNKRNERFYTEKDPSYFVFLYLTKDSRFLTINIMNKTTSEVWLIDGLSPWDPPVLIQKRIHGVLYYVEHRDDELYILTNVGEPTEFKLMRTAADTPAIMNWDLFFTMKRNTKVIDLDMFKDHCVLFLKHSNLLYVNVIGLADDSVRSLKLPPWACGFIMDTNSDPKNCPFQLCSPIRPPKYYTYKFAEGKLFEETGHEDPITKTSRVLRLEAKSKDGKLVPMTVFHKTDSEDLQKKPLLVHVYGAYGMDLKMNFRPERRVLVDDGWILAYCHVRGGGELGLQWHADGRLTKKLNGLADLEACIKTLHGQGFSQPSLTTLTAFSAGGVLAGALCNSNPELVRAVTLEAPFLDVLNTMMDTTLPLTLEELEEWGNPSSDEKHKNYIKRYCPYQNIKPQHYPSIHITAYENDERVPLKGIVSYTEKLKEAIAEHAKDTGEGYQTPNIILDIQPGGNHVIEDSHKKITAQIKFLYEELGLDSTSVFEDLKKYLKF
MT1-MMP act inh = inhibitors of human MT1-MMP activation. 360,000 compounds, 0.061% hits. GFP/RFP ratio change, % at 20 µM. P50281. HT1080 RFP-PRO-GFP cells, GFP/RFP ratio fluorescence, overnight; percent of plate control window, DMSO zero;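 active = GFP/RFP ratio change of at least 30% with cell ATP level not reduced by more than half and red fluorescence within 50% of control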
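Material – HT1080 RFP-PRO-GFP cells · Control set – DMSO wells and RFP-L50D-GFP cells · Incubation – overnight cell settling, then overnight compound exposure, 37 °C, 5% CO2 · Compound dosing – single-point 20 µM compound, 1% DMSO · Read-out – GFP/RFP fluorescence ratio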
hiPSC survival = hiPSC single-cell survival enhancement; ATPlite luminescence; 100% = ROCK inhibitor wells, 0% = DMSO; survival enhancement, % at 20 µM; 360,000 compounds, 0.044% hits; AID 602274; in the data active = survival enhancement above about 18%;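 also: cells exposed to compounds for 16 hours before the ATP read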
E coli Lon inh = inhibits E. coli Lon protease; P0A9M0; purified E. coli Lon protease, fluorescence polarization; inhibition, % at 7.94 µM; 360,000 compounds, 0.42% hits; AID 602123; in the data active = inhibition above about 13%, passing the limit was not always enough;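 also: 0% = enzyme with probe and DMSO and 100% = no enzyme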
PREPL confirm = confirmation of human PREPL enzyme inhibitors | 2,000 compounds, 67% hits | recombinant PREPL, fluorescence polarization activity probe | AID 2803 | inhibition, % at 5.96 µM | shares compounds with PREPL inhibitor;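 also: 0% = protein with DMSO and 100% = wells lacking protein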
Starred values were filed as active, the others as inactive; . = no result given. Shown are actives, neighbours in structure and some others; about 1.8% of the full set was active somewhere. Rule as the data show it, unless noted: active = inhibition above about 43%; inactive = the rest.

SMILES | SKN-1 inh | TbMetRS inhib | PREPL inhibitor | MT1-MMP act inh | hiPSC survival | E coli Lon inh | PREPL confirm
CCn1c(=N)n(CC(=O)c2ccc(Cl)c(Cl)c2)c2ccccc21 | 5.7 | 1.9 | 39.0 | -2.5 | -0.3 | 8.5 | .
Nc1cc(C(=O)O)c(N)c2c1C(=O)c1ccccc1C2=O | 43.2* | -1.2 | 84.3* | 1.6 | -0.3 | 50.9* | 71.6*
CCn1c(SCC(=O)N(C)C2CCS(=O)(=O)C2)nnc1-c1ccccc1 (centres undefined) | 8.1 | -0.7 | 9.8 | 0.6 | -0.5 | -3.8 | .
CCOc1ccc(Nc2nc(NCC3CCCO3)c3ccccc3n2)cc1 (centres undefined) | 1.0 | -0.3 | 59.3* | 3.9 | -1.2 | 1.5 | 56.3*
CN(C(=O)c1ccc(NC(=O)Cc2ccc([N+](=O)[O-])cc2)cc1)C1CCCC1 | 12.4 | -0.4 | 5.8 | 4.8 | 0.0 | 6.2 | .
O=C(C[C@H]1C/C=C\C[C@@H](Cc2ccc(F)cc2)C(=O)OC[C@@H](Cc2c[nH]c3ccccc23)NC1=O)NCCO | -6.9 | -0.1 | 45.3* | 0.1 | 1.6 | -8.5 | 35.3
CS(=O)(=O)Oc1ccc2c(c1)O/C(=C\c1cccnc1)C2=O | -5.5 | -0.2 | 9.6 | -3.9 | 0.8 | 6.5 | .
CCN(CC)CCN1c2ccccc2Sc2ccc3ccccc3c21 | -5.3 | -0.9 | 46.2* | -3.0 | -0.8 | 2.6 | 37.4
O=c1oc(-c2ccc(O)c(O)c2)cc2cccc(O)c12 | 4.8 | -1.0 | 66.8* | 1.5 | -4.5 | 2.2 | 37.8
COc1cccc2cc(C(=O)NNC(=O)c3ccc(Br)cc3)c(=O)oc12 | -6.0 | -0.2 | 4.0 | 5.6 | -0.2 | -2.5 | .
Cc1ccccc1NS(=O)(=O)c1cccc(C(=O)Nc2cccc(C(=O)O)c2)c1 | -4.5 | 0.2 | 4.5 | -0.6 | -0.8 | -4.3 | .
COc1cc2[nH]c3c(N4CCN(c5ccccn5)CC4)ncnc3c2cc1OC | 2.5 | 0.1 | 69.0* | 7.1 | 2.7 | -6.0 | 69.2*
O=[N+]([O-])c1ccc(Oc2cccc(Br)c2)c2ccncc12 | 4.8 | -1.0 | 36.3 | -9.7 | 2.1 | 9.4 | .
O=C(OCC(=O)N1CCN(c2ccc(F)cc2)CC1)c1cnc2ccccc2n1 | 7.8 | -0.4 | 49.3* | 0.4 | -0.3 | 16.7 | 31.5
COc1ccccc1N(CC(=O)NCc1ccccn1)S(C)(=O)=O | 3.1 | -0.9 | 18.8 | 6.8 | -4.2 | -8.2 | .
Cc1cc(C)cc(N(CCC#N)C(=O)COC(=O)CNC(=O)c2sc3ccccc3c2Cl)c1 | 1.4 | -0.2 | 43.2* | 0.6 | -0.5 | -1.9 | 40.5
Nc1c(N(CCC2=CCCCC2)C(=O)c2ccccc2F)c(=O)[nH]c(=O)n1Cc1ccccc1 | -2.9 | -0.1 | 68.5* | -3.6 | 4.8 | -13.7 | 15.4
CC(C)n1cnc2c(N(C)c3ccccc3)nc(N(CCN(C)C)Cc3ccccc3)nc21 | -39.6 | -0.3 | 52.0* | -1.6 | -1.9 | -2.4 | 47.6*
COc1cccc(CN2CCN(Cc3cc4ccccc4[nH]3)CC2CCO)c1 (centres undefined) | -15.4 | 1.7 | 11.9 | -6.0 | 0.4 | -5.5 | .
C#CCOCCOCCOCCNc1nc(N2CCN(C(=O)C(Cc3cc4ccccc4[nH]3)n3cc(C(N)C(C)CC)nn3)CC2)nc(N2CCN(C(=O)C(Cc3cc4ccccc4[nH]3)n3cc(C(N)C(C)CC)nn3)CC2)n1 (centres undefined) | 6.0 | . | 49.5* | 2.8 | -0.7 | . | 62.0*
CCN1/C(=C/c2cc[n+](C)cc2)C=Cc2cc(C)ccc21 | 8.2 | 0.1 | 36.5 | -10.1 | -3.3 | -28.0 | .
c1ccc(C[C@H]2CN=C(Nc3ccccc3)N2CCCC2CCCCC2)cc1 | 5.1 | -0.3 | 3.5 | -1.9 | -3.1 | -4.2 | .
O=c1[nH]cc(CCc2ccccc2)c(=O)[nH]1 | 16.1 | -0.2 | . | 1.3 | -3.2 | -4.8 | .
COc1cc(/C=C2/NC(=O)NC2=O)ccc1OCC(=O)Nc1ccc(F)cc1 | 13.6 | -0.4 | 86.6* | 5.1 | 0.6 | -3.8 | 10.2
C=C(C)C1CC=C(C)/C(=N/NC(=O)CNc2ccc(OCC)cc2)C1 (centres undefined) | 15.7 | -0.7 | 46.2* | -4.3 | 2.4 | -6.1 | 9.6
SMILES | SKN-1 inh | TbMetRS inhib | PREPL inhibitor | MT1-MMP act inh | hiPSC survival | E coli Lon inh | PREPL confirm
O=C(C1CCC1)N1CCN(S(=O)(=O)c2ccc(Br)cc2Cl)CC1 | 1.0 | 0.1 | -0.2 | 3.9 | -0.3 | 0.0 | .
CSC1=NC2(CC(c3ccccc3)Oc3cc(O)ccc32)CC(C)(C)N1 (centres undefined) | 42.8* | -0.5 | -14.7 | -8.8 | 2.4 | -0.1 | .
COc1ccccc1NC(=O)NNC(=O)c1ccc2c(c1)NC(=O)C(C)(C)O2 | -6.8 | -0.8 | -2.7 | . | -0.4 | 8.2 | .
COc1ccc(S(=O)(=O)Oc2ccc3c(c2)O/C(=C\c2cccnc2)C3=O)cc1 | 0.1 | -0.6 | 10.5 | -4.0 | -2.0 | -7.2 | .
CC(C)[C@H](CN1CCC[C@H]1CN1C(N)=NC[C@H]1C(C)C)N1C[C@@H](Cc2ccccc2)N(CCCC2CCCC2)C1=N | -16.8 | -1.0 | 60.7* | 0.4 | -0.3 | -1.4 | 58.7*
CCc1noc(C)c1C(=O)Nc1nc(-c2ccccc2)c(C(C)=O)s1 | 10.4 | -0.3 | 80.3* | 4.8 | 0.4 | -12.7 | 4.4
CCC[C@@H](CN1CCC[C@H]1CN1C(N)=NC[C@@H]1Cc1ccccc1)N1C[C@@H]([C@H](C)CC)N(CCCC2CCCC2)C1=N | -13.7 | -0.3 | 53.8* | 0.0 | -2.5 | 3.3 | 51.7*
Cc1cc(NCc2ccccn2)n2ncc(-c3ccc(Cl)cc3)c2n1 | -2.6 | 0.0 | 48.5* | 1.2 | -0.6 | -1.4 | 35.7
CCCC(=O)Nc1ccc(C(=O)NNC(=S)NC(=O)c2ccc(Br)o2)cc1 | 1.1 | 0.1 | 0.8 | 0.2 | 1.0 | 5.7 | .
O=C(NC1CCCCC1)C1c2ccccc2OCC(=O)N1CC(F)(F)F (centres undefined) | 12.4 | -0.1 | . | 2.9 | 0.7 | -0.5 | .
CC1(C(=O)NCC2CC2)CCN1C(=O)C1(c2ccc(Cl)cc2)CC1 (centres undefined) | -8.0 | -0.3 | . | 0.2 | 3.1 | -0.9 | .
CCCCCCCCCCCCCCCC[n+]1cccc2ccccc21 | 53.2* | -1.3 | 56.2* | -45.1 | -2.7 | -2.4 | 41.8
O=c1cc(-c2ccc(O)c(O)c2)oc2c1ccc1ccccc12 | 3.8 | -0.3 | 51.7* | -5.8 | 1.0 | -8.9 | 33.0
COc1cc(/C=N\NC(=O)c2ccc(Cn3cc(Br)c([N+](=O)[O-])n3)o2)cc(OC)c1O | 1.6 | -0.1 | 51.2* | -1.6 | -0.9 | 10.7 | 41.5
O=C1N[C@@H](Cc2c[nH]c3ccccc23)COC(=O)[C@H](Cc2ccc(F)cc2)C/C=C\C[C@@H]1CC(=O)N(CCO)Cc1ccccc1 | 17.4 | -0.2 | 31.6 | 15.7 | 5.2 | 4.3 | .

Screening data deposited in PubChem BioAssay by several laboratories.
